Published values pooled from the literature.
Lines come from different studies, so protocols differ.
Target: STE20-like serine/threonine-protein kinase (SLK, Homo sapiens, UniProt Q9H2G2)

Structure (SMILES)	test	conditions	remaining binding [%]
CCOC(=O)c1cc2cc(-c3cc(C(=O)NCc4ccc(C(=O)O)cc4)nn3C)ccc2[nH]1	cell-free assay, competition with immobilised ligand	0.1 µM	98
C[C@@H](c1ccc(-n2cnc3c(N)ncnc32)cc1)N1CCc2nn(C)c(Cc3ccccc3)c2C1=O	binding, competition with immobilised ligand	0.1 µM	100
O=C(Nc1c[nH]nc1C(=O)NC1CCNCC1)c1cc(F)cc(F)c1	binding, competition with immobilised ligand	1 µM	100
N[C@@H]1CCN(c2nccc(-c3cnn4ncccc34)n2)C1	binding	1 µM	83
FC(F)(F)Oc1cccc(-c2cnc3ccc(-c4ccncc4)nn23)c1	binding, competition with immobilised ligand	5 µM	7.8
COc1ncc2cc3ccccc3nc2c1C#N	cell-free assay, competition with immobilised ligand	5 µM	89
Cc1nc(Cc2cccc(C(F)(F)F)c2)sc1-c1ccc(C(N)=O)nc1	cell-free assay, competition with immobilised ligand	1 µM	100
COc1cnc(Nc2cccc(S(N)(=O)=O)c2)nc1N1CCN(c2ccccc2)C(=O)C1	binding, competition with immobilised ligand	1 µM	100
O=C(NS(=O)(=O)c1ccc(NCC2CCOCC2)c([N+](=O)[O-])c1)c1ccc(N2CCN(Cc3ccc(C(F)(F)F)cc3-c3ccc(Cl)cc3)CC2)cc1Oc1cnc2[nH]ccc2c1	cell-free assay, competition with immobilised ligand	1 µM	100
O=C(NCCCN1CCOCC1)c1ccc(Nc2nccc(-c3cc4ccccc4s3)n2)cc1	binding, competition with immobilised ligand	1 µM	38
Cc1c(NC(=O)c2cc(C(N)=O)nc3cc(F)ccc23)c(C(F)(F)F)nn1Cc1ccc(C(C)(C)C)cc1	cell-free assay, competition with immobilised ligand	1 µM	100
CN(C)c1nccc(-c2cnc3ncccn23)n1	binding	1 µM	100
C[C@@H]1CN(c2cc(-c3n[nH]c4ccc(OC5(C)CC5)cc34)ncn2)C[C@H](C)O1	cell-free assay, competition with immobilised ligand	0.1 µM	98
Cc1cnn2ncc(-c3ccnc(N(C)C)n3)c2c1	binding	1 µM	100
Cc1cnc(Nc2ccc(C(=O)N3CCC(N4CCCC4)CC3)cc2)nc1-c1cc2ccccc2s1	binding, competition with immobilised ligand	1 µM	0.4
CN(C)c1nccc(-c2cnn3ncccc23)n1	binding	1 µM	100
O=C(c1ccc(Nc2nccc(-c3cc4ccccc4s3)n2)cc1)N1CCC(N2CCCC2)CC1	binding, competition with immobilised ligand	1 µM	13
CN(c1nccc(-c2cnn3ncccc23)n1)C1CC1	binding	1 µM	100
c1ccc(N2CCN(Cc3nc4ccccc4[nH]3)CC2)nc1	binding, competition with immobilised ligand	1 µM	93
C[C@H]1CCN(c2nccc(-c3cnn4ncccc34)n2)C1	binding	1 µM	96
c1cncc(-c2cccc(Nc3nccc(NC4CCCCC4)n3)c2)c1	binding, competition with immobilised ligand	10 µM	19
